# Screening results (PubChem)
# Hits are enriched below; roughly 2.1% of the tested compounds scored in any of these assays.
# eIF4H inh – human eIF4H binding inhibitors, primary screen, translation initiation inhibitor project, biochemical, uHTS, fluorescence polarization; Eukaryotic translation initiation factor 4H (Homo sapiens), Q15056; eIF4H fluorescence polarization binding assay; inhibition, % at 35 µM; actives 0.94% (n = 290,000);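 also: calls also rest on retests at 20 µM and on dose response follow-up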
# NS3 helicase inh – inhibitors of HCV NS3 helicase, primary screen, biochemical, Cy5 molecular beacon fluorescence | Hepatitis C virus NS3 helicase | NS3 helicase DNA unwinding | inhibition, % at 10.9 µM | actives 0.56% (n = 290,000) | AID 1800, 2009;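 active = inhibition above the mean of all tested compounds plus 3 SD, set per campaign, cut at about 35% in these data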
#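 Control set: DMSO versus 110 µM thioflavine S; Material: NS3 helicase fragment of HCV; Measured by: Cy5 fluorescence at 0 and 60 min, beacon hairpin quenching; Read-out basis: percent inhibition from t60/t0 fluorescence ratio; Times: reaction time 60 min, 25 °C; Repeats: single replicate; Compound dosing: single dose, 10.9 µM nominal final, DMSO 0.8% final.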
# EBNA-1 inhibitor – EBNA-1 DNA-binding inhibitors, primary screen, biochemical, fluorescence polarization; inhibition, % at 14.8 µM; actives 0.34% (n = 300,000); in the data active = inhibition above about 28%
# MLLE-PAM2 inh – inhibitors of PABP1 MLLE–PAM2 peptide binding, primary screen, biochemical, fluorescence polarization, FITC-PAM2, GST-MLLE; AID 588489, 2011; inhibition, % at 20 µM; actives 0.36% (n = 360,000); Polyadenylate-binding protein 1 (Homo sapiens), P11940; in the data active = inhibition above about 35%, passing the limit was not always enough
# ZTA counter – ZTA (EBV) inhibition in EBNA-1 counter-screen. AID 2234. P03206. actives 0.15% (n = 320,000). ZTA-DNA binding, fluorescence polarization. inhibition, % at 11 µM; in the data active = inhibition above about 33%
# Target sequence (P03206 whole entry, looked up): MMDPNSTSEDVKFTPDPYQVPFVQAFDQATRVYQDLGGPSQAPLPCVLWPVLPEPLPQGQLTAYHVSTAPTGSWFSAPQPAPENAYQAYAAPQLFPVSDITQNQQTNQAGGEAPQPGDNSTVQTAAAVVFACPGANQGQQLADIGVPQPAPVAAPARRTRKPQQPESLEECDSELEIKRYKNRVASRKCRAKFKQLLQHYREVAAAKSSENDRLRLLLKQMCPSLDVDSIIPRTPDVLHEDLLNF
# PABP polyA inh – PABP poly(A) RNA binding inhibitors, primary screen, biochemical, fluorescence polarization, uHTS. inhibition, % at 35 µM. Polyadenylate-binding protein 1 (Homo sapiens), P11940. actives 1% (n = 290,000);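 also: calls also rest on retests at 20 µM and on dose response follow-up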
# Hits are given with their value; – = inactive; ? = inconclusive; · = no result shown; + = active, no number. Unless noted, no rule for the calls is given here.
SMILES,eIF4H inh,NS3 helicase inh,EBNA-1 inhibitor,MLLE-PAM2 inh,ZTA counter,PABP polyA inh
COc1ccc(-n2nc3c(c2NC(=O)c2ccccc2)CS(=O)(=O)C3)cc1,·,·,·,–,·,·
COc1ccc(S(=O)(=O)Nc2ccc(O)c3ccccc23)cc1,–,–,–,38,–,–
CCCNC(=O)Cn1c(=O)oc2ccccc21,–,–,–,–,–,–
CCSCc1nnc(SCC(=O)Nc2nc3ccccc3s2)n1C,3.0,–,–,–,–,60
O/N=C\c1cccn1-c1nccs1,10,–,–,–,–,64
O=c1[nH]nc(Sc2ccccc2)c(=S)[nH]1,·,·,·,45.5,·,·
O=C(Nc1ccc2c(c1)nc1n2CCOC1)c1ccco1,–,–,–,–,–,–
COc1cc(/C=C/C(=O)Nc2nnc(CC(C)(C)C)s2)cc(OC)c1OC,–,–,–,44,–,–
Cc1cc(=O)cc(C)n1-c1ccc2c(c1)nc(C)n2-c1ccccc1,–,·,–,–,–,–
O=C(N/N=C/c1ccncc1)c1cc([N+](=O)[O-])cc([N+](=O)[O-])c1O,76,–,–,–,–,–
Cc1nn(-c2cc(C(F)(F)F)ccc2Cl)c2nc(C(Cl)(Cl)Cl)[nH]c(=O)c12,–,–,–,–,–,–
Cc1cc(NS(=O)(=O)c2ccc(NC(=O)/C=C/c3c(F)cccc3Cl)cc2)no1,–,–,–,–,–,–
Cc1ccc(C(=O)/C=C/C(=O)c2ccc(C)cc2)cc1,·,–,–,–,–,87
Cc1ccc(C(=O)Nc2nc(-c3ccco3)c(-c3ccco3)s2)o1,·,·,·,–,·,·
Cc1ccc(/C=C2\SC(=S)N(CCC(=O)NNC(=O)c3cccc(O)c3)C2=O)cc1,–,–,–,–,–,–
O=c1[nH]nc(SCc2ccccc2)c(=O)[nH]1,–,–,–,–,–,–
COc1cc(/C=C2\C(=N)N3N=C(S(C)(=O)=O)SC3=NC2=O)ccc1OCCOc1ccccc1C,88,–,–,–,–,65
Cn1c(/C=C/c2ccc([N+](=O)[O-])o2)nc2ccccc2c1=O,?,–,–,–,–,68
O=S(=O)(c1ccc(NC(=S)Nc2ccccc2)cc1)N1CCOCC1,–,–,–,–,–,–
COc1cccc(NC(=O)c2ccc(-c3ccc([N+](=O)[O-])cc3)o2)c1,–,–,–,–,–,36
COc1cccc(C(NC(=O)C2CCN(CCCOc3ccccc3)CC2)c2ccccn2)c1 (stereo not given),·,·,·,–,·,·
CCCCNC(=O)/C(C#N)=C/c1ccc(-c2ccc(S(=O)(=O)N3CCOCC3)cc2)o1,–,–,–,–,44,–
CCOC(=O)c1cnc(SCCN2CCOCC2)nc1N,–,–,–,–,–,–
CN(NS(=O)(=O)c1ccc([N+](=O)[O-])cc1)c1ccccc1,·,·,·,–,·,·
COc1ccc(CC(=O)O/N=C(\N)c2cccc([N+](=O)[O-])c2)cc1,?,–,–,–,–,121
SMILES,eIF4H inh,NS3 helicase inh,EBNA-1 inhibitor,MLLE-PAM2 inh,ZTA counter,PABP polyA inh
Cc1cc(-c2ccc(N=Nc3c(S(=O)(=O)O)cc4cc(S(=O)(=O)O)cc(N)c4c3O)c(C)c2)ccc1N=Nc1c(S(=O)(=O)O)cc2cc(S(=O)(=O)O)cc(N)c2c1O,·,·,69,·,181,·
Cc1ccc(NC2CCCN(C(=O)CN3C(=O)c4ccccc4C3=O)C2)cc1C (stereo not given),–,–,–,–,–,–
Cc1sc2nc(COC(=O)c3ccc(Cl)c(N)c3)[nH]c(=O)c2c1C,74,–,–,–,–,63
Cc1ccc(S(=O)(=O)N2CCOCC2)cc1C(=O)O,–,–,–,–,–,–
O=C(O)c1cccc(-n2cccc2/C=C2/SC(=O)N(CC(=O)N3CCCC3)C2=O)c1,90,–,–,–,–,74
CS(=O)(=O)Nc1nc2n(n1)C(c1ccccc1)C=C(c1ccc(Br)cc1)N2 (stereo not given),76,–,–,–,–,11
O=C(CNc1cccc2ccccc12)N/N=C/c1ccc([N+](=O)[O-])o1,85,–,–,–,–,+
COc1ccc(C(=O)CCN2CCC(C)CC2)cc1,–,–,–,44,–,–
COc1ccc(C(=O)NC(=S)N2CCCc3ccccc32)cc1OC,–,–,–,41,–,–
C[N+]1(CC(=O)OCCCc2ccccc2)CCCCC1,–,–,–,–,–,77
O=C(NC(=S)Nc1ccc(S(=O)(=O)Nc2nccs2)cc1)c1ccccc1,–,–,–,39,–,–
O=C(O)c1cncc(C#Cc2ccccc2)c1,–,–,–,–,–,–
COc1cc(C)nc(N(C)S(=O)(=O)c2ccccc2Cl)n1,–,–,–,–,–,–
COc1ccc(NC(=O)CSc2nc(N)c(NC(=O)c3ccccc3F)c(=O)[nH]2)cc1,–,–,–,–,–,–
O=C1c2sccc2-c2cccc3cccc1c23,·,·,·,66.5,·,·
CC(=O)Nc1ccc(-c2csc(NC(=O)C3CC(=O)N(c4ccc5c(c4)OCCO5)C3)n2)cc1 (stereo not given),60,–,–,–,–,59
COC(=O)COc1c(/C=C\c2nc(O)c([N+](=O)[O-])c(=O)[nH]2)cccc1OC,–,–,–,–,–,–
Cc1cc(/C=N/O)c(C)n1-c1ccccc1,–,–,–,–,–,–
Cn1c(=O)c2c(ncn2CC(=O)Nc2nc(-c3ccccc3Cl)cs2)n(C)c1=O,–,–,27,–,–,–
CCSc1nc(N2CCOCC2)c2c(c1C#N)CC(C)(C)N(C)C2,–,–,–,–,–,–
COc1ccc(-c2csc(NC(=O)C3CC(=O)N(c4ccc5c(c4)OCCO5)C3)n2)cc1 (stereo not given),–,–,–,–,–,–
CCOC(=O)c1c(C)oc(=O)c(CC)c1O,·,·,·,–,·,·
Cc1ccc(C)c2c1cc(C)c1nnc(SCC(=O)c3cccs3)n12,–,–,–,–,–,–
CC1CCC(NC(=O)CCS(=O)(=O)c2ccc3c(c2)NC(=O)CS3)CC1 (stereo not given),–,–,–,–,–,–
COc1cccc2sc3ccc(NCCC4CCCN4C)cc3c(=O)c12 (stereo not given),79,–,–,–,–,60
COc1cccc(/C=C2\SC(=O)N(CC(=O)NC3CCS(=O)(=O)C3)C2=O)c1 (stereo not given),–,–,–,–,–,–
CC(=O)Nc1ccc(NC(=O)c2ccc(-c3ccc([N+](=O)[O-])cc3)o2)cc1,53,–,–,–,–,–
CC1Cc2ccccc2N1C(=O)CCS(=O)(=O)c1ccc2c(c1)NC(=O)CS2 (stereo not given),–,–,–,–,–,13
Cc1cc(C)cc(CSCC(=O)NN=C2CCCCCC2)c1,–,–,–,–,–,–
